In test [1] the test system is T47D. Kind of test: Antiproliferative activity against human T47D cells under hypoxic conditions upto 10 uM after 16 to 48 hrs by neutral red assay. The test is classed as functional. An outline of the steps: (§1)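 T47D proliferation/viability measured by Neutral Red; % inhibition = [1 − OD540(treated)/OD540(control)] × 100. Hypoxic exposure was 1% O2 for 16 or 48 h, with compounds at up to 10 μM. Normoxic incubation was 48 h. Compounds were dissolved as 4 mM DMSO stocks.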

Test [2] in a line: Inhibition of 1,10-phenanthroline-induced HIF1 activation in T47D cells by reporter gene assay. The format is cell-based. The conditions noted are these: Homo sapiens. An outline of the steps:
(§2)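 Transfected T47D luciferase reporter for HIF-1. HIF-1 was induced either by hypoxia (1% O2) or by 1,10-phenanthroline (10 μM) during compound treatment. Luciferase activity was read out and concentration-response was tested at 1, 3 and 10 μM. Compounds came from 4 mM DMSO stocks. Emetine at 1 μM was the positive control.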

Test [3] is described as follows: Inhibition of HIF1 activation in T47D cells by reporter gene assay. The format is cell-based. The note with it: Homo sapiens. The method, boiled down:
as §2
(A reporter such as luciferase makes a cellular process visible.)

The test system of test [4] is T47D. Put plainly: Antiproliferative activity against human T47D cells under normoxic conditions at 10 uM after 48 hrs. The format is functional. The method, boiled down:
as §1

The subject of test [5] is T47D. Put plainly: Inhibition of HIF1 activation in T47D cells at 10 uM by reporter gene assay. The format is cell-based. The conditions noted are these: Homo sapiens. An outline of the steps: as §2
For test [6], the system named is T47D. Kind of test: Inhibition of 1,10-phenanthroline-induced VEGF protein level in T47D cells at 10 uM by ELISA. The arrangement: scale not given: the % may be the effect or the level left. The test is classed as functional, Homo sapiens. An outline of the steps:
(§3)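 Exponentially grown T47D cells were exposed to compound for 16 h under hypoxia (1% O2) or 1,10-phenanthroline (10 μM). Secreted VEGF in conditioned media was measured by ELISA. Cells were lysed and lysate protein was measured by Micro BCA; VEGF was normalized to lysate protein. Triplicate wells, mean ± SD.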
In general terms: ELISA stands for enzyme-linked immunosorbent assay.

Test [7] relates to T47D. Kind of test: Inhibition of hypoxia-induced VEGF protein level in T47D cells at 10 uM by ELISA. The test is classed as functional, Homo sapiens. The arrangement: scale not given: the % may be the effect or the level left. An outline of the steps: as §3
Test [8] has as its system T47D. Put plainly: Inhibition of hypoxia-induced VEGF protein level in T47D cells at 3 uM by ELISA. The test is classed as functional, cell-based. The note with it: Homo sapiens. An outline of the steps: as §3
The test system of test [9] is T47D. Put plainly: Antiproliferative activity against human T47D cells under normoxic conditions at 1 uM after 48 hrs. The test is classed as functional. The method, boiled down: as §1
Test [10] concerns T47D. Kind of test: Antiproliferative activity against human T47D cells under normoxic conditions after 48 hrs. The test is classed as functional, cell-based. The method, boiled down:
as §1

Test [11] concerns T47D. Put plainly: Inhibition of 1,10-phenanthroline-induced HIF1 activation in T47D cells at 10 uM by reporter gene assay. The conditions noted are these: Homo sapiens. The format is cell-based. The arrangement: scale not given: the % may be the effect or the level left. The method, boiled down: as §2

We go through four compounds from ChEMBL document CHEMBL1141333, “Molecular-targeted antitumor agents. 15. Neolamellarins from the marine sponge Dendrilla nigra inhibit hypoxia-inducible factor-1 activation and secreted vascular endothelial growth factor production in breast tumor cells” (J Nat Prod, 2007).

The source made the active and inactive calls. The calls are words filed in the database; no cut-off is given here. Where only a bound is given, the exact number is not on record here.

As usually defined, the IC50 is the concentration at which inhibition is half-maximal. The inhibition is how much of the control response was suppressed. In the case of `O=C(C(O)c1ccc(O)cc1)n1cc(-c2ccc(O)cc2)c(-c2ccc(O)cc2)c1` (racemic) [7-(R/S)-HYDROXYLAMELLARIN A], the Activity with T47D [1] is under 20%; in the test on T47D [4], 34%; in the test with T47D [6], 33%; in the test with T47D [7] it was 87%; in the test with T47D [9], -8%. Moreover, the half-maximal inhibitory concentration (IC50) was 3.7 µM in test [2] and 1.9 µM in [3]. This compound had an inhibition in the test on T47D [5] of 98%. Moreover, the result with T47D [8] was inactive.

Consider `O=C(Cc1ccc(O)cc1)N1C(=O)C(c2ccc(O)cc2)=C(c2ccc(O)cc2)C1O` (stereo unspecified) [5-HYDROXYNEOLAMELLARIN B], for which the values for the Activity in the test on T47D [1] and in the test with T47D [11] were under 20% and 33%, respectively. Also, in the test on T47D [10], the result was inactive. In the test on T47D [5], this compound came in with an inhibition of 22%.

With `O=C(Cc1ccc(O)cc1)n1cc(-c2ccc(O)cc2)c(-c2ccc(O)cc2)c1` [NEOLAMELLARIN A], the figures for the Activity in the test on T47D [1] and in the test with T47D [11] were under 20% and 58%, respectively. In addition, the outcome with T47D [10] was inactive. Moreover, the inhibition in the test on T47D [5] amounted to 26%.

Turning to `O=C(Cc1ccc(O)cc1)N1CC(c2ccc(O)cc2)=C(c2ccc(O)cc2)C1=O` [NEOLAMELLARIN B], the values for the Activity with T47D [1] and in the test with T47D [11] were under 20% and 42%, respectively. Further, the outcome in the test with T47D [10] was inactive. The compound further gave an inhibition with T47D [5] of 23%.
